2 compounds from ChEMBL document CHEMBL2203241, “Natural product-derived antitumor compound phenethyl isothiocyanate inhibits mTORC1 activity via TSC2” (J Nat Prod, 2012) can be followed below.

One may read the IC50 as the concentration at which inhibition is half-maximal.

Experiment [1] relates to MCF7. Kind of experiment: Inhibition of HIF1alpha RNA translation in human MCF7 cells at 10 ug/mL pretreated for 1 hr prior to metabolic labeling by SDS-PAGE analysis. Type of experiment: functional, cell-based. The gist of the method: (§1)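 MCF7 cells held 1 h in DMEM without L-glutamine, cysteine and methionine, with 10% dialysed FCS and 2 mM glutamine. Then pretreated 1 h with compound, cycloheximide 10 μg/mL or DMSO, and labelled 2 h with [35S] amino acids (0.75 MBq/mL) plus CoCl2 100 μM. RIPA lysates immunoprecipitated overnight at 4 °C with anti-HIF1α or isotype IgG; SDS-PAGE, phosphorimaging. Three independent experiments.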

Experiment [2] has as its system MEF. Briefly: Inhibition of growth in TSC2-deficient MEF cells after 6 days. Type of experiment: functional, cell-based. The note with it: Mus musculus, 144 h. The essentials: (§2)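 Growth assay: p53−/−TSC2−/− and control MEFs plated at 1000 cells/well and treated next day with compound, DMSO or nothing. After 6 days relative cell number read by CellTiter 96 AQueous One, expressed as % of untreated. IC50 from curve fit; mean ± SD of three independent experiments.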

Experiment [3] has as its system MEF. Briefly: Inhibition of growth in wild type MEF cells after 6 days. Type of experiment: functional, cell-based. The note with it: Mus musculus, 144 h. The essentials: as §2
The subject of experiment [4] is MCF7. Kind of experiment: Increase in mTORC2 activity in human MCF7 cells induction of Akt phosphorylation at serine 473 after 4 hrs by immunoblotting analysis. Type of experiment: cell-based. The essentials: (§3)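 MCF7 cells given 20 μM compound or DMSO for up to 4 h. Immunoblots for phospho-AKT T308, phospho-AKT S473, total AKT and β-actin. Phospho signals normalised to total AKT; total AKT normalised to β-actin. Mean ± SD of three independent experiments; repeated measures ANOVA with Tukey's test.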

The subject of experiment [5] is MEF. Kind of experiment: Increase in mTORC2 activity in p53-/-TSC2-/- MEF cells assessed as […] in NDRG1 phosphorylation at threonine 346 after 3 hrs by immunoblotting analysis. Type of experiment: cell-based. The note with it: Mus musculus. The essentials: (§4)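 p53−/−TSC2+/+ and p53−/−TSC2−/− MEFs in standard serum-containing medium exposed to compound, DMSO (matched to 20 μM) or nothing for 3 h. Immunoblots probed for phospho-AKT S473, total AKT, phospho-NDRG1 T346 and total NDRG1, with HSC70 as loading control.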
For orientation: A western blot detects proteins with antibodies after separation by electrophoresis.

Experiment [6] concerns MEF. Kind of experiment: Increase in mTORC2 activity in p53-/-TSC2-/- MEF cells assessed as […] of Akt phosphorylation at serine 473 after 3 hrs by immunoblotting analysis. Type of experiment: cell-based. The note with it: Mus musculus. The essentials: as §4
Experiment [7] has as its system MEF. Briefly: Effect on mTORC2 in p53-/-TSC2+/+ MEF cells assessed as as NDRG1 phosphorylation at threonine 346 after 3 hrs by immunoblotting analysis. It counts as cell-based. The note with it: Mus musculus. The gist of the method:
as §4

Experiment [8] has as its system MEF. Kind of experiment: Effect on mTORC2 in p53-/-TSC2+/+ MEF cells assessed as Akt phosphorylation at serine 473 after 3 hrs by immunoblotting analysis. It counts as cell-based. The note with it: Mus musculus. The essentials: as §4
In experiment [9] the test system is MEF. Briefly: Inhibition of mTORC1 in p53-/-TSC2-/- MEF cells assessed as reduction of p70S6K phosphorylation at threonine 389 after 3 hrs by immunoblotting analysis. It counts as cell-based. The note with it: Mus musculus. The essentials:
(§5)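 p53−/−TSC2+/+ and p53−/−TSC2−/− MEFs in standard serum-containing medium exposed to a concentration series, DMSO (matched to 20 μM) or nothing for 3 h. Immunoblots for phospho-p70 S6K T389, total p70 S6K and β-actin. Mean ± SD of three independent experiments; ANOVA with Tukey's test within each line, t test between lines.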

Experiment [10] has as its system MEF. Briefly: Inhibition of mTORC1 in p53-/-TSC2+/+ MEF cells assessed as reduction of p70S6K phosphorylation at threonine 389 after 3 hrs by immunoblotting analysis. It counts as cell-based. The note with it: Mus musculus. The essentials: as §5
Experiment [11] deals with AMP-activated protein kinase, AMPK (Homo sapiens) (UniProt P54646+O43741+P54619+Q9UGJ0+Q9Y478+Q13131+Q9UGI9). Kind of experiment: Induction of AMPK phosphorylation at threonine 172 in human MCF7 cells after 3 hrs by immunoblotting analysis. Type of experiment: cell-based.
Experiment [12] addresses Mitogen-activated protein kinase; ERK1/ERK2 (Homo sapiens) (UniProt P27361+P28482). Kind of experiment: Induction of ERK1/2 phosphorylation at threonine 202/tyrosine 204 in human MCF7 cells after 3 hrs by immunoblotting analysis. Type of experiment: cell-based.
The test system of experiment [13] is MCF7. Briefly: Induction of Akt phosphorylation at threonine 308 in human MCF7 cells after 4 hrs by immunoblotting analysis relative to total Akt. Type of experiment: cell-based. The essentials:
as §3

Experiment [14] has as its system MCF7. Kind of experiment: Inhibition of Akt phosphorylation at threonine 308 in human MCF7 cells at 20 uM after 4 hrs by immunoblotting analysis. Type of experiment: cell-based. The gist of the method:
as §3

For experiment [15], the system named is MEF. Kind of experiment: Inhibition of mTORC1 in PTEN-/- MEF cells assessed as reduction of p70S6K phosphorylation after 3 hrs by immunoblotting analysis. It counts as cell-based. The note with it: Mus musculus. The gist of the method: (§6)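 PTEN+/+ and PTEN−/− MEFs exposed to a concentration series, DMSO or nothing for 3 h. Immunoblots for phospho-p70 S6K T389, total p70 S6K and β-actin.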

Experiment [16] relates to MEF. Kind of experiment: Inhibition of mTORC1 in MEF cells assessed as reduction of p70S6K phosphorylation at threonine 389 at 2.5 to 5 uM after 3 hrs by immunoblotting analysis. Type of experiment: cell-based. The note with it: Mus musculus. The essentials: as §6
In experiment [17] the test system is MEF. Briefly: Inhibition of mTORC1 in p53-/-TSC+/+ MEF cells assessed as reduction of p70S6K phosphorylation after 3 hrs by immunoblotting analysis. Type of experiment: cell-based. The note with it: Mus musculus. The essentials:
as §5

For experiment [18], the system named is MEF. Briefly: Inhibition of mTORC1 in PTEN+/+ MEF cells assessed as reduction of p70S6K phosphorylation after 3 hrs by immunoblotting analysis. Type of experiment: cell-based. The note with it: Mus musculus. The essentials:
as §6

For experiment [19], the target named is T1, mTORC1 (Homo sapiens) (UniProt P42345+Q8N122+Q9BVC4). Kind of experiment: Inhibition of mTORC1 in human MCF7 cells assessed as reduction of p70S6K phosphorylation at 20 uM after 15 mins by immunoblotting analysis. It counts as cell-based. The gist of the method:
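MCF7 cells exposed to 20 μM compound or DMSO over a time course; p70 S6K phosphorylation read by immunoblotting.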

Experiment [20] has as its target T1, mTORC1 (Homo sapiens). Kind of experiment: Inhibition of mTORC1 in human MCF7 cells assessed as reduction of 4E-BP1 phosphorylation after 3 hrs by immunoblotting analysis. Type of experiment: cell-based. The gist of the method:
(§7)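 MCF7 cells exposed to a concentration series, DMSO or nothing for 3 h, then immunoblotted. Repeated measures ANOVA with Tukey's test.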

The target of experiment [21] is T1, mTORC1 (Homo sapiens). Kind of experiment: Inhibition of mTORC1 in human MCF7 cells assessed as reduction of p70S6K phosphorylation at threonine 389 after 3 hrs by immunoblotting analysis. Type of experiment: cell-based. The essentials:
as §7

Experiment [22] has as its target T2, Hypoxia inducible factors; HIF-1-alpha, HIF-2-alpha (Homo sapiens, UniProt Q16665+Q99814). Kind of experiment: Inhibition of Serine/threonine-protein kinase mTOR complex 1-mediated HIF1alpha RNA translation in human MCF7 cells at 20 uM pretreated for 1 hr prior to metabolic labeling by SDS-PAGE analysis. Type of experiment: cell-based. The essentials:
as §1

In experiment [23] the target is T2, Hypoxia inducible factors; HIF-1-alpha, HIF-2-alpha. Kind of experiment: Inhibition of Serine/threonine-protein kinase mTOR complex 1-mediated HIF1alpha RNA translation in human MCF7 cells pretreated for 1 hr prior to metabolic labeling by SDS-PAGE analysis. It counts as cell-based. The gist of the method:
as §1

The source made the active and inactive calls. The rule behind the calls is not given here.

T1 sequence (Q8N122 whole entry, looked up, other chains not shown): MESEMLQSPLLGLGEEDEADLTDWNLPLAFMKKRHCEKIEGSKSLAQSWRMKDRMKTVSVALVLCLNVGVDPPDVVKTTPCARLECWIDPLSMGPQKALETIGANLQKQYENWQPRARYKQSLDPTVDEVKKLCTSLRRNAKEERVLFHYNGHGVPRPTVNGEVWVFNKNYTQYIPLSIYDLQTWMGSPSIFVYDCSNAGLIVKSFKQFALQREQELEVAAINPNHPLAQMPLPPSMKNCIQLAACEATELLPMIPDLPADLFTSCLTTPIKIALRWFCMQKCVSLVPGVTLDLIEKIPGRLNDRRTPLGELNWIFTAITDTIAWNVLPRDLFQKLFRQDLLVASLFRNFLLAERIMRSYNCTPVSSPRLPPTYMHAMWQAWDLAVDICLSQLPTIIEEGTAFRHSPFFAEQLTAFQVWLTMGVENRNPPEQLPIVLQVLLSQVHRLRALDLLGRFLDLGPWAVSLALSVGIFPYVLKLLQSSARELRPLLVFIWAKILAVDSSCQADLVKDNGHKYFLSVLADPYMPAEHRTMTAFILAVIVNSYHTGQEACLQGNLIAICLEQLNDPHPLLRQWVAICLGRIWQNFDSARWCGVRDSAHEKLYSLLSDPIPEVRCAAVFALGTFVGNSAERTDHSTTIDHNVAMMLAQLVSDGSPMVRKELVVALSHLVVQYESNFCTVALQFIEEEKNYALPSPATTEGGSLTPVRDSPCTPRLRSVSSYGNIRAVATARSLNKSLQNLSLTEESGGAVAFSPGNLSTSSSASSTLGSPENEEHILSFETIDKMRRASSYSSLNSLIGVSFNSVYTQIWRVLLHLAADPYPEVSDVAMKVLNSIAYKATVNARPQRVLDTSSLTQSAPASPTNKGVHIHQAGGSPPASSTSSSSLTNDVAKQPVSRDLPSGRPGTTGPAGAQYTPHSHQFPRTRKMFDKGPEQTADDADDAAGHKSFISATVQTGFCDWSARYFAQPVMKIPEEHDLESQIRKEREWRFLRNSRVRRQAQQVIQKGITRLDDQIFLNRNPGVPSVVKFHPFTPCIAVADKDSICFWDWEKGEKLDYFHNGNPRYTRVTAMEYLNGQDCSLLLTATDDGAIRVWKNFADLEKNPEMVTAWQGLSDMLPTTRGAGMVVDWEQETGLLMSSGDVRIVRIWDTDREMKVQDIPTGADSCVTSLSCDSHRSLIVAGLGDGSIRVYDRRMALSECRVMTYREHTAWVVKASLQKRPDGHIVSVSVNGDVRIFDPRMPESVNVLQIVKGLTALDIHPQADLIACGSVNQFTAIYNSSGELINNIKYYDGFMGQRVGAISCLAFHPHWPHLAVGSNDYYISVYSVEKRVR
T1 sequence (Q9BVC4 whole entry, looked up, other chains not shown): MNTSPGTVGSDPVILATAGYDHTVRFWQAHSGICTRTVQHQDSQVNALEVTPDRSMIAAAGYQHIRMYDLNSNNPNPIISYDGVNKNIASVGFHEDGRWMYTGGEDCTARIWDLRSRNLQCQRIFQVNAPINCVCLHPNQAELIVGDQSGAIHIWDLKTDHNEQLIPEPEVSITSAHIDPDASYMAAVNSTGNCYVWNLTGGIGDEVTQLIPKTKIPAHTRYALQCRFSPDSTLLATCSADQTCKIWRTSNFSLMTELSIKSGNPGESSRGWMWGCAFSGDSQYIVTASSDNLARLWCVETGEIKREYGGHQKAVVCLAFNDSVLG
Mitogen-activated protein kinase; ERK1/ERK2 (Homo sapiens), sequence (P27361 whole entry, looked up): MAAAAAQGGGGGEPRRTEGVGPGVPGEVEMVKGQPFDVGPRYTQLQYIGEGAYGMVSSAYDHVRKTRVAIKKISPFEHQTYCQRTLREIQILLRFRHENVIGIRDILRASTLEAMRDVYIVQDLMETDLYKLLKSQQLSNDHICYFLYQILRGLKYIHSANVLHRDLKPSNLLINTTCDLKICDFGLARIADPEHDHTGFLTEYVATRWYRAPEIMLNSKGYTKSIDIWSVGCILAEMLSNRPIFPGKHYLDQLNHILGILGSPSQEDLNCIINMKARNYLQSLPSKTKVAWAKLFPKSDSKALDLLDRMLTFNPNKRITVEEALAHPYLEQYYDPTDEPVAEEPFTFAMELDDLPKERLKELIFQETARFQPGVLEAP
Mitogen-activated protein kinase; ERK1/ERK2 (Homo sapiens), sequence (P28482 whole entry, looked up): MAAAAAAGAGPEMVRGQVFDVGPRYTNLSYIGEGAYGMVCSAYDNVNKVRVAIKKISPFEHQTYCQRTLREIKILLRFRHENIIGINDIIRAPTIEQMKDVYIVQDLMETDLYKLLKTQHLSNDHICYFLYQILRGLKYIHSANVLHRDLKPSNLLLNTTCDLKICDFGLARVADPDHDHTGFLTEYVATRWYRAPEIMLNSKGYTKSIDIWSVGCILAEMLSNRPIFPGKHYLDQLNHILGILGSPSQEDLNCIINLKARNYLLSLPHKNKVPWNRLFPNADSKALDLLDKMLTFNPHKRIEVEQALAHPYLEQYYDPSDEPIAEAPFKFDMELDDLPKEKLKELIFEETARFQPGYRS

Consider `C[C@@H]1C[C@@H]([C@H](O)CC2CC(=O)NC(=O)C2)C(=O)[C@@H](C)C1`, for which, in the experiment on MCF7 [1], the inhibition result is “Active”.

Turning to `S=C=NCCc1ccccc1` [PHENETHYLISOTHIOCYANATE], the IC50 with MEF [2] stood at 8 µM; with MEF [3], 4.7 µM; in [23], 7.5 µM. Also, the outcome (in the experiment with MCF7 [4]; in the experiment with MEF [5]; in the experiment on MEF [6]; in experiment [12]) was Active. The result (in the experiment on MEF [7]; in the experiment with MEF [8]; in experiment [11]) was inactive. Besides, the inhibition entry in the experiment on MEF [9] and in the experiment on MCF7 [14] was “inactive” in each case. Also, the inhibition result in the experiment on MEF [10], in the experiment with MEF [15], in the experiment with MEF [16], in the experiment with MEF [17], in the experiment with MEF [18] and on mTORC1 (Homo sapiens) [19] was “Active” throughout. In addition, the inhibition result (on mTORC1 (Homo sapiens) [20]; at mTORC1 (Homo sapiens) [21]; in experiment [22]) was “Active” in each case. Besides, in the experiment with MCF7 [13], the fold change (FC) is 3.
